Screening data (PubChem BioAssay)
A selection: hits, their analogues and other compounds. The true share with any hit is near 1.5%.
NRP1-CendR mod – alters CendR peptide binding to human NRP-1. FAM-RPARPAR peptide binding to NRP-1, fluorescence polarization. O14786. inhibition, % at 25 µM. hit rate 0.85% among 360,000;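 active = inhibition or corrected inhibition above about 18%, plus a signal ratio from 0.5 to 1.5, limit read from the data, passing the limit was not always enough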
HCV core dimer – blocks dimerization of HCV core protein. TR-FRET GST/Flag-core106 dimerization, 1536-well. inhibition, % at 5 µM. hit rate 0.33% among 300,000. AID 1899;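 active = inhibition above the mean of all tested compounds plus 3 SD, set per screening campaign, cut at about 45% in these data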
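System: GST/Flag-tagged HCV core106 proteins. Incubation: compound-protein-antibody incubation 4 h at 22.5 °C. Technique: HTRF with 340 nm excitation, 617/671 nm emission. Medium: KF-containing HEPES buffer, pH 7.45, DTT, CHAPS, BSA. Read-out: inhibition (%) from 671 over 617 nm ratio. Also added: Eu(K)-anti-GST 90 ng/mL plus XL665-anti-Flag 1 µg/mL.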
MEX-5 binding – C. elegans MEX-5 TCR-2 RNA binding activity; MEX-5/FITC-TCR2 RNA binding, fluorescence polarization; hits give low values; activity score (negative = inhibition of binding), % at 10 µM; hit rate 0.38% among 300,000; AID 1832;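 active = inhibition past about -25% in most replicates, and total fluorescence under double the plate's negative control median, limit read from the data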;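 note: 0% = DMSO and -100% = 5 µM competing unlabeled TCR2 RNA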
DNA FID counter – fluorescent intercalator displacement, NS3 helicase counter-screen. hit rate 0.17% among 290,000. inhibition, % at 7.9 µM. DNA fluorescent intercalator displacement, fluorescence; in the data active = inhibition above about 37%;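 note: 0% = vehicle and 100% = reference compound; higher means more ethidium bromide displaced from hairpin DNA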
Active calls of the source: *; ? = inconclusive; nt = no result shown.

SMILES	NRP1-CendR mod	HCV core dimer	MEX-5 binding	DNA FID counter
c1ccc2c(c1)oc1c(-c3ccc4nccn4c3)cccc12	-6.4	nt	nt	nt
COc1ccc([N+](=O)[O-])cc1CN1CCN(c2ncc(Cc3ccccc3)cn2)CC1	-18.6	nt	nt	nt
CN1C(=O)[C@H]2[C@@H](c3ccc(C(F)(F)F)cc3)N[C@]3(CCCN(CC4CCCCC4)C3=O)[C@H]2C1=O	-6.8	nt	nt	nt
CCOC(=O)C(C)Sc1nc2ccccc2c(=O)n1CC (stereo unspecified)	41.5*	-4.9	nt	-10.7
O=C1CNC(=S)N1CCOc1ccccc1	-6.6	-0.4	-0.6	-1.8
Cc1ccc(F)cc1C(=O)N1CCCCC1c1cc(C(=O)NCc2ccccc2)no1 (stereo unspecified)	21.6*	nt	nt	nt
Cn1c(Oc2cccnc2CN2CCCC2)nc2cc(-c3cccc(C(F)(F)F)c3)sc2c1=O	-8.6	nt	nt	nt
COc1ccc([N+](=O)[O-])cc1NC(=O)CSc1nccc(C)n1	-20.2	51.1*	0.2	-4.7
Cc1ccc(S(=O)(=O)N2[C@H](C(C)C)[C@H]3[C@H]4C(=O)N(c5ccccc5)C(=O)[C@H]4CC(=O)[C@H]3[C@@H]2c2ccccc2)cc1	4.0	nt	nt	nt
Cc1ccc(C(=O)NN2CCOCC2)cc1[N+](=O)[O-]	-1.3	-0.3	-1.4	-3.8
CN(C)c1ncnc2c1NC1=C(S2)C(=NCCCC(=O)O)CC(C)(C)C1	-7.5	-19.1	-11.3	1.7
O=C1N=c2ccccc2=C1c1sc(=O)[nH]c1O	-2.3	2.1	-12.6	4.7
Cc1ccc(S(=O)(=O)NCCNC(=O)N2CCOCC2)cc1	-9.4	-3.6	0.1	1.3
CC(C)C(CO)N1CCN(Cc2ccccc2)CCC1=O (stereo unspecified)	24.4*	-9.8	0.0	nt
O=S(=O)(c1ccc2nc(-c3ccco3)c(-c3ccco3)nc2c1)N1CCOCC1	-15.9	58.6*	0.1	-11.6
Cc1ccc2oc(NC3=NC4(CCCC4)C4=C(CCCC4=O)N3)nc2c1	-3.2	nt	nt	nt
N#C/C(=C(/O)c1cc2ccccc2o1)c1nc2ccccc2s1	-14.4	1.2	-32.6*	-0.7
COc1ccc(CN2C(=O)C(CC(=O)NCCN3CCOCC3)CC(C(=O)N3CCCCCC3)=C2C)cc1 (stereo unspecified)	-8.5	nt	nt	nt
Cc1cc(C=C2C(=O)c3ccccc3C2=O)c(C)n1-c1ccc(Cl)cc1	-14.2	nt	?	-5.0
CCOC(=O)Cc1csc(NC(=O)c2sc3nc4cc(C)ccc4cc3c2N)n1	74.4	-8.7	-49.9*	-4.3
O=c1[nH]c2ccccc2c2nc3ccccn3c12	-6.2	2.3	1.0	1.8
O=C(Cc1cccc(NC(=O)C2CCCN(C(=O)C3CCC3)C2)c1)Nc1cccc(C(=O)N2CCOCC2)c1 (stereo unspecified)	0.5	nt	nt	nt
Cc1ccc(C)c(S(=O)(=O)NCc2ccc(C(=O)N3CCC(Cc4ccccc4)CC3)cc2)c1	45.4*	14.5	-0.7	-31.4
COc1ccc(Cl)cc1Cn1c(C)c(C(=O)NCc2cccc(C(F)(F)F)c2)sc1=O	27.0*	nt	nt	nt
CCOc1ccc(C(=O)NC2CCN(C(=S)NCc3ccco3)CC2)cc1	25.5*	-8.0	0.9	-13.0
SMILES	NRP1-CendR mod	HCV core dimer	MEX-5 binding	DNA FID counter
CSc1nnc(-c2ccccc2)c(-c2ccccc2)n1	-3.8	0.1	0.0	-9.9
Cc1ccc(S(=O)(=O)N2CCOCC(=O)NCCOCCNC(=O)COCC2)cc1	16.7	nt	1.0	-6.0
Cc1cccc(-n2c(C)cc(C=C3C(=O)c4ccccc4C3=O)c2C)c1	130.5	0.2	-31.0*	-5.5
CCN1c2ccccc2-c2nc3ccccc3n2C1c1ccncc1 (stereo unspecified)	-4.5	3.3	-0.2	22.0
CNC(=O)Cn1ncc2c(C)n(Cc3ccc(C)cc3)c(C)c2c1=O	15.3	2.3	-1.8	-13.1
CCCN1Cc2cccc(C(N)=O)c2C1=O	49.2*	-1.8	-0.1	1.9
CCC(c1nc2ccccc2[nH]1)N(C(=O)C1=NNC(=O)CC1)c1ccccc1 (stereo unspecified)	-1.0	nt	nt	nt
Cn1cnnc1SCC(=O)NC1CCCCC1	5.8	-2.5	3.1	-3.5
C/C(=N\Nc1nc(-c2cc(C)ccc2C)cs1)c1cc2c(ccc3ccccc32)oc1=O	-47.7	60.8*	-1.8	-17.3
O=C(NN1C(=O)c2ccccc2NC1c1ccccn1)c1ccc([N+](=O)[O-])cc1 (stereo unspecified)	0.8	-4.8	-43.5*	-7.7
CCOc1ccc(/C=C/C(=O)N(CC)CC(=O)Nc2c(F)cccc2F)cc1OC	21.9*	nt	nt	nt
O=C(NCCN1CCOCC1)c1ccc2c(c1)N(Cc1ccc(F)cc1)C(=O)CS2	-4.1	-13.4	-0.1	-1.8
O=C(CN1C(=O)CSC1=O)NCc1ccccc1	26.6*	-4.9	0.7	2.5
Cc1csc(NC(C)c2nc3cc(C(F)(F)F)ccc3n2CCCO)n1 (stereo unspecified)	35.4*	-5.6	2.1	nt
CSc1ncccc1C(=O)OCC(=O)NC1CCCCC1	22.8*	nt	nt	nt
O=C(N/N=C/c1ccc(C(=O)O)cc1)C1=NNC(c2ccccc2)(c2ccccc2)C1	-11.0	7.5	-2.7	-9.7
O=C(NC(=S)Nc1ccc(-c2ccc(CO)o2)cc1)c1cccs1	-107.7	51.1*	0.3	-18.9
CCC(C)n1c(=S)[nH]c2ccccc2c1=O (stereo unspecified)	28.3*	9.6	-2.2	2.5
Cc1cc(NC(=O)c2ccc(S(=O)(=O)N3CCOCC3)cc2)no1	3.3	-1.3	-5.5	-4.9
O=C(NN1C(=O)c2ccccc2NC1c1ccccn1)c1ccc(Br)cc1 (stereo unspecified)	-1.2	7.1	-30.0*	-1.9
OCCN(CCO)c1cc2c3ccccc3ccc2c2ccccc12	25.2*	nt	nt	nt
O=C(CSc1nnc(CNC(=O)C23CC4CC(CC(C4)C2)C3)n1-c1ccccc1)Nc1ccc(F)cc1	27.3*	13.8	-0.8	-22.8
CC(C)(C)NC(=O)C(c1ccc(O)cc1)N(C(=O)CCC(=O)Nc1nccs1)c1cccc(F)c1 (stereo unspecified)	9.4	-2.3	-4.5	-14.4
COc1ccc(CN2C(=O)CN(S(C)(=O)=O)CC2(C)C(=O)NC(C)C)cc1 (stereo unspecified)	8.0	nt	nt	nt
CCC(C)c1ccc(NC(=O)C2=CC=CN3CCS(=O)(=O)N=C23)cc1 (stereo unspecified)	2.5	nt	nt	nt
SMILES	NRP1-CendR mod	HCV core dimer	MEX-5 binding	DNA FID counter
CSc1ccccc1NC(=O)CN(C)C(=O)COc1cccc2cccnc12	27.4*	nt	nt	nt
COC(C[C@@H](O)C[C@H](O)[C@@H](C)OCc1ccccc1)OC	20.9*	nt	-3.0	nt
c1ccc(C2=NNC(c3ccccn3)=NN2)nc1	-8.3	-3.0	-36.3*	-6.0
O=C1CNC(=S)N1CCc1ccc(O)c(O)c1	4.9	-0.3	-30.0*	-6.0
C/C=C/c1cccc(-c2nc(C(=O)N3CCCCC3)cc3c2[C@H](CCO)N(C(=O)NC(C)C)C3)c1	22.1*	nt	nt	nt
O=C1CSCC(=O)N1c1ccccc1	1.2	0.0	0.9	0.1
CC1CCN(CCCNC(=O)CN2C(=O)CSc3ccc(S(=O)(=O)N4CCOCC4)cc32)CC1	8.8	-4.6	-2.3	-3.0
